Fh CTSL1 inh = cathepsin L1 inhibition, PFM18AAP counter-screen; recombinant F. hepatica cathepsin L1, Z-Leu-Arg-MCA fluorescence; inhibition, % at 5.96 µM; 0.49% of 300,000 active;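 active = inhibition above the mean of all tested compounds plus 3 SD, set per screening campaign, cut at about 17% in these data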;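 also: 0% = plate median of test compound wells and 100% = 1 µM Z-Phe-Ala-diazomethylketone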
PRMT1 FP inh = inhibitors of human PRMT1. AID 652257. recombinant PRMT1, activity-based probe fluorescence polarization. inhibition, % at 2.79 µM. 1.3% of 370,000 active;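 active = inhibition above about 21% made by adding two undisclosed values, limit read from the data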
GSTO1 inh = counter-screen for RBBP9 inhibitors: inhibitors of human GSTO1 | P78417 | recombinant GSTO1, activity-based probe fluorescence polarization | inhibition, % at 5.96 µM | 1.1% of 300,000 active | AID 1974;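 active = inhibition above the campaign mean inhibition plus 3 SD, cut at about 35% in these data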;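 also: 0% = GSTO1-1 with DMSO and 100% = wells lacking GSTO1-1 enzyme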
Target sequence (P78417 whole entry, looked up): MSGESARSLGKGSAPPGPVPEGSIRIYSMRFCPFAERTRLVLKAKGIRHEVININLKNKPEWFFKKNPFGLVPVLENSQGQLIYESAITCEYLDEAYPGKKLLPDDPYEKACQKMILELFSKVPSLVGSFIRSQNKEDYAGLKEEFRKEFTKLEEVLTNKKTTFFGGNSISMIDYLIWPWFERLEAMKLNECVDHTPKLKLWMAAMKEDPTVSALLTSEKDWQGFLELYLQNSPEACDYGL
TDP2 absorb = blocks human TDP2 phosphodiesterase activity | O95551 | recombinant TDP2, T5PNP hydrolysis, p-nitrophenol absorbance 415 nm | inhibition, % at 12.8 µM | 0.34% of 370,000 active | AID 720702;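 active = inhibition above the mean of all tested compounds plus 3 SD, set per campaign, cut at about 25% in these data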;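 also: 0% = DMSO with enzyme and 100% = buffer with substrate but no TDP2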
Target sequence (O95551 whole entry, looked up): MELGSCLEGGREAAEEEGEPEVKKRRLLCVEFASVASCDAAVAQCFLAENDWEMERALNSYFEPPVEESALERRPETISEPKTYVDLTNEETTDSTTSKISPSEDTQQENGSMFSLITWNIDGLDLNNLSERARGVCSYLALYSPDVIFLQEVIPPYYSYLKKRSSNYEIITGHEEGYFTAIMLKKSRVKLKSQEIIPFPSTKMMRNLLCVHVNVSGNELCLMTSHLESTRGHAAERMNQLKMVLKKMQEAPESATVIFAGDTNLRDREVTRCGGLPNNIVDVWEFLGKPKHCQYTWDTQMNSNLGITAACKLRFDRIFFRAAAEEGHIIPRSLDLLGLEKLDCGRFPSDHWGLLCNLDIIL
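Assay system: recombinant human TDP2 / Reagent: T5PNP substrate at 5 mM, a TopII-DNA adduct mimic / Measured by: epi absorbance from released p-nitrophenol / Evaluation: % inhibition relative to enzyme-containing and enzyme-free wells / Control set: enzyme-free and DMSO wells / Replicates: each compound tested once, singlicate / Schedule: enzyme reaction with compound for 2 h at 37 °C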
PAD4 FP inh = PAD4 (human) enzyme inhibition. inhibition, % at 6.36 µM. 0.41% of 330,000 active. recombinant PAD4, RCA probe fluorescence polarization. AID 485272;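 active = percent inhibition above a cutoff equal to the mean of all tested compounds plus 3 SD, cut at about 15% in these data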;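 also: 0% = PAD4 with RCA probe and DMSO and 100% = probe without PAD4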
Starred values were filed as active, the others as inactive; ! = not active in a repeat. Most compounds without a hit are left out; they make up all but 2.5% or so of the library.

`Cc1ccc(C(=O)O)cc1N1C(=O)c2cccc3c([N+](=O)[O-])ccc(c23)C1=O` gave Fh CTSL1 inh -1, PRMT1 FP inh 22*, GSTO1 inh -10, TDP2 absorb -4 and PAD4 FP inh 1.
For N#Cc1cc(F)cc(OCCCN2CCC(C(O)(c3ccccc3)c3ccccc3)CC2)c1 the results were PRMT1 FP inh 5 and TDP2 absorb 6.
Screening COc1cc(C2Nc3cccc4cccc(c34)N2)ccc1O returned Fh CTSL1 inh -3, PRMT1 FP inh 7, GSTO1 inh 31, TDP2 absorb 15 and PAD4 FP inh -5.
For FC(F)(F)c1ccc(Cl)c(-n2c(-c3ccco3)n[nH]c2=S)c1 the results were PRMT1 FP inh 3 and TDP2 absorb 2.
For Cc1ccc(SCc2cc(=O)c3c(=O)n(-c4ccccc4)[nH]c3[nH]2)cc1 the results were Fh CTSL1 inh 5, PRMT1 FP inh 22*, GSTO1 inh -101, TDP2 absorb -8 and PAD4 FP inh 2.
`CC1=NN(c2ccccc2)C(=O)C1=Cc1ccccc1` gave PRMT1 FP inh 0 and TDP2 absorb 73*.
For CC(c1ccc(NC(=O)OC(C)(C)C)cc1)c1cn(C)c2ccccc12 (stereo unspecified) the results were PRMT1 FP inh -4 and TDP2 absorb -7.
For Cc1ccc(CC2CC(=O)N(C(Cc3ccccc3)C(=O)O)C2=O)cc1 (stereo unspecified) the results were Fh CTSL1 inh -3, PRMT1 FP inh 4, GSTO1 inh 36*, TDP2 absorb 0 and PAD4 FP inh -6.
For CCC(/C=C1\Sc2ccc(OC)cc2N1CC)=C\c1sc2ccc(OC)cc2[n+]1CCCS(=O)(=O)[O-] the results were Fh CTSL1 inh -2, PRMT1 FP inh 61*, GSTO1 inh -146, TDP2 absorb -1 and PAD4 FP inh -154.
CN(Cc1nccn1C)C(=O)c1cc(COc2cccc(C(F)(F)F)c2)on1 was read as Fh CTSL1 inh -6, PRMT1 FP inh -3, GSTO1 inh -1, TDP2 absorb -11 and PAD4 FP inh -3.
O=C(CCN1CCN(c2ccccc2)CC1)N/N=C/c1ccc(O)c(O)c1O was read as PRMT1 FP inh 23* and TDP2 absorb 15.
Screening O=C(Cc1cc(=O)[nH][nH]1)N/N=C/c1cccc(Cl)c1Cl returned Fh CTSL1 inh 0, PRMT1 FP inh -2, GSTO1 inh 35*!, TDP2 absorb -5 and PAD4 FP inh -10.
`Cc1ccccc1C(=O)N1CCC(Oc2cccnc2)CC1` gave PRMT1 FP inh -1 and TDP2 absorb 4.
For O=C(CN1C(=O)S/C(=C\c2ccccc2F)C1=O)Nc1ccccc1O the results were Fh CTSL1 inh 0, PRMT1 FP inh 22*, GSTO1 inh -5, TDP2 absorb -7 and PAD4 FP inh 4.
For COC[C@H]1CCCN1c1ccc2c(c1)OCCCN(C1CC1)S2(=O)=O the results were PRMT1 FP inh 0 and TDP2 absorb -3.
Screening O=C1C2CC=C(Cl)CC2C(=O)N1CCc1ccccc1 (stereo unspecified) returned Fh CTSL1 inh 44*, PRMT1 FP inh 24*, GSTO1 inh 16, TDP2 absorb -16 and PAD4 FP inh -2.
`CC1=C(C(=O)OC(C)C)C(c2ccc(Cl)cc2)n2c(sc(=Cc3ccc(OCC(=O)O)cc3)c2=O)=N1` (stereo unspecified) gave PRMT1 FP inh 12 and TDP2 absorb -1.
`O=[N+]([O-])c1ccc(S(=O)(=O)c2ccccc2)nc1` gave Fh CTSL1 inh 7, PRMT1 FP inh 29*, GSTO1 inh 3, TDP2 absorb 20 and PAD4 FP inh 4.
`CCOC(=O)[C@]12CCCCC/C=C\1N(Cc1ccc(OC)cc1)C(=O)[C@H]2CC(=O)NCC1CCCCC1` gave PRMT1 FP inh -1 and TDP2 absorb -7.
For O=S1(=O)c2ccc(Br)cc2OC[C@@H](Cc2ccccc2)N1Cc1cn(Cc2ccc(Cl)cc2)nn1 the results were PRMT1 FP inh 2 and TDP2 absorb 4.
Screening Cn1c(=O)[nH]c(=O)c2c1nc(N/N=C/C(Br)=C/c1ccccc1)n2CCO returned Fh CTSL1 inh 9, PRMT1 FP inh 2, GSTO1 inh 35*, TDP2 absorb -30 and PAD4 FP inh -1.
`O=c1cc(CSc2ccc(Cl)cc2)[nH]c2[nH]n(-c3ccccc3)c(=O)c12` gave Fh CTSL1 inh 7, PRMT1 FP inh 24*, GSTO1 inh -191, TDP2 absorb 5 and PAD4 FP inh 2.
`Nc1sc2c(c1C(=O)NC1CCS(=O)(=O)C1)CCCC2` (stereo unspecified) gave Fh CTSL1 inh -1, PRMT1 FP inh 23*, GSTO1 inh 16, TDP2 absorb 14 and PAD4 FP inh -8.
For CC1CCCN(Cc2c(O)ccc3c2O/C(=C\c2ccco2)C3=O)C1 (stereo unspecified) the results were Fh CTSL1 inh 8, PRMT1 FP inh 22*, GSTO1 inh 17, TDP2 absorb 13 and PAD4 FP inh -4.
Nc1cc(CN2C(=O)c3ccccc3C2=O)cc(Cl)c1O was read as Fh CTSL1 inh 25*, PRMT1 FP inh 4, GSTO1 inh 18, TDP2 absorb -7 and PAD4 FP inh -5.
`COc1ccccc1Nc1ccc(N)cc1` gave Fh CTSL1 inh -1, PRMT1 FP inh 0, GSTO1 inh 35*, TDP2 absorb 7 and PAD4 FP inh -1.
For O=C(Nc1ccc(N2CCCC2)cc1)C(Cl)c1ccccc1 (stereo unspecified) the results were Fh CTSL1 inh -4, GSTO1 inh 35* and PAD4 FP inh 5.
`COc1ccc(NC(=O)c2ccc(NC(=O)CN3CCN(c4ccccc4O)CC3)cc2)cc1` gave PRMT1 FP inh -6 and TDP2 absorb 3.
For O=C1NN(c2ccccc2)C(=O)/C1=C/c1ccc(-c2ccc(C(=O)O)cc2)o1 the results were Fh CTSL1 inh 7, PRMT1 FP inh 16, GSTO1 inh -14, TDP2 absorb 1 and PAD4 FP inh -1.
`O=C(NCCN1CCOCC1)c1ccc2c(c1)N(Cc1ccccc1F)C(=O)CS2` gave Fh CTSL1 inh 27*, PRMT1 FP inh 4, GSTO1 inh -2, TDP2 absorb -4 and PAD4 FP inh -3.
Screening O=[N+]([O-])c1ccc(C=Nc2ccccc2)cc1 returned PRMT1 FP inh 0 and TDP2 absorb 4.
Screening CN(CCCOC(=O)c1cc2ccccc2o1)C1CN(Cc2cn(Cc3ccccc3C(F)(F)F)nn2)S(=O)(=O)C1 (stereo unspecified) returned PRMT1 FP inh 0 and TDP2 absorb -1.
CCOC(=O)c1c(S(=O)(=O)N2c3ccccc3CC2C)c(C)n(C)c1C (stereo unspecified) was read as Fh CTSL1 inh -3, PRMT1 FP inh 3, GSTO1 inh -4, TDP2 absorb -9 and PAD4 FP inh -4.

High-throughput results as filed in PubChem.
